Among the data in ChEMBL document CHEMBL1145200, “4-Benzyl and 4-benzoyl-3-dimethylaminopyridin-2(1H)-ones: in vitro evaluation of new C-3-amino-substituted and C-5,6-alkyl-substituted analogues against clinically important HIV mutant strains” (J Med Chem, 2005) are IC50 and SI values, retold here.

One experiment concerns Human immunodeficiency virus 1. Description: In vitro inhibitory concentration against HIV LAI cell line. Type of experiment: functional, organism-based. The conditions noted are these: Human immunodeficiency virus 1, LAI. The method, boiled down:
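HIV-1 LAI was added at 200 CCID50/well to MT4 human T-lymphoblastoid cells (30 000 cells/well) across a concentration range of compound. Cells were grown in RPMI 1640 with 10% fetal calf serum and antibiotics. After 5 days at 37 °C in 5% CO2, cell viability was read by MTT colorimetry. EC50 was the concentration giving 50% infection versus the drug-free control.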
Consider `CCC(=O)Nc1c(Cc2cc(C)cc(C)c2)c(CC)c(C)[nH]c1=O`, for which the IC50 – broadly, the point on the concentration scale where inhibition reaches its midpoint – was 3.98 µM.

With `CCCN(C)c1c(Cc2cc(C)cc(C)c2)c(CC)c(C)[nH]c1=O`, half-maximal inhibition (IC50) was put at 0.016 µM.

As for `CCOCCN(C)c1c(Cc2cccc(C)c2)c(CC)c(C)[nH]c1=O`, the IC50 worked out at 0.013 µM.

In the case of `CCc1c(C)nc(O)c(N(C)C)c1C(=O)c1cccc(C)c1`, the midpoint of inhibition, the IC50, lay at 0.0025 µM.

Molecule `CCc1c(C)[nH]c(=O)c(N2CCCCC2)c1Cc1cc(C)cc(C)c1` came in with an IC50 of 0.631 µM.

For `CCc1[nH]c(=O)c(N(C)C)c(Cc2cc(C)cc(C)c2)c1C`, the midpoint of inhibition, the IC50, lay at 0.01 µM.

Molecule `CCCCNc1c(Cc2cc(C)cc(C)c2)c(CC)c(C)[nH]c1=O` displayed an IC50 of 0.126 µM.

On to `CCc1c(C)[nH]c(=O)c(NC(=S)Nc2ccccc2)c1Cc1cccc(C)c1`, for which the 50% inhibitory concentration (IC50) came to 3.16 µM.

`CCc1c(C)[nH]c(=O)c(NCc2ccccc2)c1Cc1cc(C)cc(C)c1` had a concentration for half-maximal inhibition (IC50) of 0.251 µM.

Take `CCNC(=S)Nc1c(Cc2cccc(C)c2)c(CC)c(C)[nH]c1=O`: the IC50 came to 25.1 µM.

`CCc1c(C)[nH]c(=O)c(N2CCOCC2)c1Cc1cc(C)cc(C)c1` came in with an IC50 of 0.158 µM.

In the case of `CCc1c(C)[nH]c(=O)c(N(C)CCCSC)c1Cc1cc(C)cc(C)c1`, half-maximal inhibition (IC50) required 0.025 µM.

Regarding `CCCCN(CCCC)c1c(Cc2cc(C)cc(C)c2)c(CC)c(C)[nH]c1=O`, the IC50 amounted to 50.1 µM.

`CCc1nc(O)c(N(C)C)c(C(=O)c2cccc(C)c2)c1C` showed a half-maximal inhibitory concentration (IC50) of 0.1 µM.

The molecule `CCc1c(C)[nH]c(=O)c(N(Cc2ccccc2)Cc2ccccc2)c1Cc1cc(C)cc(C)c1` yielded an IC50 of 100 µM.

As for `Cc1cc(C)cc(Cc2c(C)c(C)[nH]c(=O)c2N(C)C)c1`, it took 0.005 µM to reach half-maximal inhibition (IC50).

The molecule `Cc1cc(C)cc(Cc2c(C)c(C(C)C)[nH]c(=O)c2N(C)C)c1` yielded an IC50 of 0.794 µM.

The molecule `CCc1c(C)[nH]c(=O)c(NC(N)=S)c1Cc1cccc(C)c1` came in with an IC50 of 0.316 µM.

With `Cc1cc(C)cc(Cc2cc[nH]c(=O)c2N(C)C)c1`, the IC50 was 7.94 µM.

In turn, `CCc1c(C)[nH]c(=O)c(N(C)CCC#N)c1Cc1cccc(C)c1` came in with a concentration for half-maximal inhibition (IC50) of 0.016 µM.

As for `CCCC(=O)Nc1c(Cc2cc(C)cc(C)c2)c(CC)c(C)[nH]c1=O`, the IC50 turned out to be 100 µM.

A further experiment has as its system Human immunodeficiency virus 1. The experiment can be described thus: In vitro inhibitory concentration against HIV Y188L mutant strain. In kind it is functional, organism-based.
Conditions: not given
In short, it runs like this:
(§1)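 MT4 human T-lymphoblastoid cells, grown in RPMI 1640 with 10% fetal calf serum and antibiotics at 37 °C under 5% CO2. Mutant HIV-1 strains were added at 200 CCID50/well with 30 000 cells/well across a compound concentration range. After 5 days at 37 °C, viability was read by MTT colorimetry. EC50 is the concentration giving 50% infection relative to the drug-free control.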
As for `CCc1c(C)nc(O)c(N(C)C)c1C(=O)c1cccc(C)c1`, the half-inhibitory concentration (IC50) came out at 2 µM.

For the molecule `CCc1[nH]c(=O)c(N(C)C)c(Cc2cc(C)cc(C)c2)c1C`, the IC50 worked out at 5.01 µM.

`Cc1cc(C)cc(Cc2c(C)c(C)[nH]c(=O)c2N(C)C)c1` gave an IC50 of 3.16 µM.

A further experiment relates to Human immunodeficiency virus 1. Description: In vitro inhibitory concentration against HIV K103N mutant strain. In kind it is functional, organism-based.
Conditions: not given
In short, it runs like this:
as §1
For `CCC(=O)Nc1c(Cc2cc(C)cc(C)c2)c(CC)c(C)[nH]c1=O`, the IC50 was determined as 100 µM.

Molecule `CCCN(C)c1c(Cc2cc(C)cc(C)c2)c(CC)c(C)[nH]c1=O` returned an IC50 of 0.1 µM.

The molecule `CCc1c(C)[nH]c(=O)c(N2CCCCC2)c1Cc1cc(C)cc(C)c1` displayed an IC50 of 63.1 µM.

As to `CCc1[nH]c(=O)c(N(C)C)c(Cc2cc(C)cc(C)c2)c1C`, inhibition was half-maximal at 0.1 µM (IC50).

`CCCCNc1c(Cc2cc(C)cc(C)c2)c(CC)c(C)[nH]c1=O` registered a half-maximal inhibitory concentration (IC50) of 2 µM.

`CCc1c(C)[nH]c(=O)c(NCc2ccccc2)c1Cc1cc(C)cc(C)c1` registered an IC50 of 3.16 µM.

The molecule `CCc1c(C)[nH]c(=O)c(N2CCOCC2)c1Cc1cc(C)cc(C)c1` gave an IC50 of 100 µM.

`CCc1c(C)[nH]c(=O)c(N(C)CCCSC)c1Cc1cc(C)cc(C)c1` showed a 50% inhibitory concentration (IC50) of 1 µM.

`CCCCN(CCCC)c1c(Cc2cc(C)cc(C)c2)c(CC)c(C)[nH]c1=O` had a half-inhibitory concentration (IC50) of 100 µM.

In turn, `CCc1c(C)[nH]c(=O)c(N(Cc2ccccc2)Cc2ccccc2)c1Cc1cc(C)cc(C)c1` displayed an IC50 of 50.1 µM.

The molecule `Cc1cc(C)cc(Cc2c(C)c(C)[nH]c(=O)c2N(C)C)c1` returned an IC50 of 0.398 µM.

In turn, `Cc1cc(C)cc(Cc2cc[nH]c(=O)c2N(C)C)c1` had an IC50 of 39.8 µM.

In turn, `CCCC(=O)Nc1c(Cc2cc(C)cc(C)c2)c(CC)c(C)[nH]c1=O` displayed an IC50 of 100 µM.

A further experiment concerns Human immunodeficiency virus 1. The experiment can be described thus: Selective index value (ratio of CC50 to IC50 value)against HIV LAI cell line. Type of experiment: functional.
Conditions: not given
The method, boiled down: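 Ratio of CC50 to IC50 against LAI. CC50 came from mock-infected MT4 cultures (30 000 cells/well) given the same compound concentration range, run in parallel with LAI-infected cultures (200 CCID50/well). Incubation was 5 days at 37 °C in 5% CO2, with MTT viability read-out.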
Turning to `CCC(=O)Nc1c(Cc2cc(C)cc(C)c2)c(CC)c(C)[nH]c1=O`, the SI was determined as 25.

For `CCCN(C)c1c(Cc2cc(C)cc(C)c2)c(CC)c(C)[nH]c1=O`, the SI came to 6310.

Turning to `CCOCCN(C)c1c(Cc2cccc(C)c2)c(CC)c(C)[nH]c1=O`, the SI is 7940.

Take `CCc1c(C)nc(O)c(N(C)C)c1C(=O)c1cccc(C)c1`: the SI stood at 39800.

Regarding `CCc1c(C)[nH]c(=O)c(N2CCCCC2)c1Cc1cc(C)cc(C)c1`, the SI was found to be 158.

As for `CCc1[nH]c(=O)c(N(C)C)c(Cc2cc(C)cc(C)c2)c1C`, the SI stood at 10000.

For the molecule `CCCCNc1c(Cc2cc(C)cc(C)c2)c(CC)c(C)[nH]c1=O`, the SI was 398.

For the molecule `CCc1c(C)[nH]c(=O)c(NC(=S)Nc2ccccc2)c1Cc1cccc(C)c1`, the SI is 25.

Turning to `CCc1c(C)[nH]c(=O)c(NCc2ccccc2)c1Cc1cc(C)cc(C)c1`, the SI amounted to 251.

As to `CCNC(=S)Nc1c(Cc2cccc(C)c2)c(CC)c(C)[nH]c1=O`, the SI turned out to be 4.

As for `CCc1c(C)[nH]c(=O)c(N2CCOCC2)c1Cc1cc(C)cc(C)c1`, the SI worked out at 251.

For `CCc1c(C)[nH]c(=O)c(N(C)CCCSC)c1Cc1cc(C)cc(C)c1`, the SI stood at 398.

Consider `CCCCN(CCCC)c1c(Cc2cc(C)cc(C)c2)c(CC)c(C)[nH]c1=O`, for which the SI worked out at 2.

As to `CCc1nc(O)c(N(C)C)c(C(=O)c2cccc(C)c2)c1C`, the SI stood at 1000.

`CCc1c(C)[nH]c(=O)c(N(Cc2ccccc2)Cc2ccccc2)c1Cc1cc(C)cc(C)c1`: the SI was 1.

For the molecule `Cc1cc(C)cc(Cc2c(C)c(C)[nH]c(=O)c2N(C)C)c1`, the SI worked out at 2000.

Turning to `Cc1cc(C)cc(Cc2c(C)c(C(C)C)[nH]c(=O)c2N(C)C)c1`, the SI is 126.

For `CCc1c(C)[nH]c(=O)c(NC(N)=S)c1Cc1cccc(C)c1`, the SI was found to be 316.

For the molecule `Cc1cc(C)cc(Cc2cc[nH]c(=O)c2N(C)C)c1`, the SI is 10.

Turning to `CCc1c(C)[nH]c(=O)c(N(C)CCC#N)c1Cc1cccc(C)c1`, the SI turned out to be 6310.

On to `CCCC(=O)Nc1c(Cc2cc(C)cc(C)c2)c(CC)c(C)[nH]c1=O`, for which the SI came to 1.

For a further experiment, the system named is Human immunodeficiency virus 1. Description: In vitro inhibitory concentration against HIV-1 Y181C mutant strain.
Conditions: not given
Type of experiment: functional, organism-based. The method, boiled down:
as §1
`CCC(=O)Nc1c(Cc2cc(C)cc(C)c2)c(CC)c(C)[nH]c1=O`: the IC50 was determined as 100 µM.

Molecule `CCCN(C)c1c(Cc2cc(C)cc(C)c2)c(CC)c(C)[nH]c1=O` came in with an IC50 of 0.398 µM.

On to `CCc1c(C)[nH]c(=O)c(N2CCCCC2)c1Cc1cc(C)cc(C)c1`, for which the IC50 worked out at 39.8 µM.

Consider `CCc1[nH]c(=O)c(N(C)C)c(Cc2cc(C)cc(C)c2)c1C`, for which it took 0.251 µM to reach half-maximal inhibition (IC50).

`CCCCNc1c(Cc2cc(C)cc(C)c2)c(CC)c(C)[nH]c1=O` returned a concentration for half-maximal inhibition (IC50) of 5.01 µM.

`CCc1c(C)[nH]c(=O)c(NCc2ccccc2)c1Cc1cc(C)cc(C)c1` came in with a half-inhibitory concentration (IC50) of 10 µM.

For `CCc1c(C)[nH]c(=O)c(N2CCOCC2)c1Cc1cc(C)cc(C)c1`, the IC50 was determined as 10 µM.

`CCc1c(C)[nH]c(=O)c(N(C)CCCSC)c1Cc1cc(C)cc(C)c1` returned an IC50 of 0.501 µM.

In the case of `CCCCN(CCCC)c1c(Cc2cc(C)cc(C)c2)c(CC)c(C)[nH]c1=O`, inhibition was half-maximal at 100 µM (IC50).

`CCc1c(C)[nH]c(=O)c(N(Cc2ccccc2)Cc2ccccc2)c1Cc1cc(C)cc(C)c1`: the IC50 amounted to 79.4 µM.

`Cc1cc(C)cc(Cc2c(C)c(C)[nH]c(=O)c2N(C)C)c1` came in with an IC50 of 0.398 µM.

On to `Cc1cc(C)cc(Cc2cc[nH]c(=O)c2N(C)C)c1`, for which half-maximal inhibition (IC50) required 100 µM.

In turn, `CCCC(=O)Nc1c(Cc2cc(C)cc(C)c2)c(CC)c(C)[nH]c1=O` gave an IC50 of 100 µM.
